From ChEMBL document CHEMBL1806371, “Selenocyanates and diselenides: a new class of potent antileishmanial agents” (Eur J Med Chem, 2011)

What was measured:
[1] = Permeability across human Caco2 cells; format: ADME, cell-based; details: Caco-2, read-out: permeability
[2] = Selectivity ratio, ratio of IC50 for human THP1 cells to IC50 for Leishmania infantum MCAN/ES/89/IPZ229/1/89 amastigotes; format: ADME, cell-based; details: THP-1 cells, read-out: Ratio IC50
In short: (§1)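 Selectivity index is IC50 against Jurkat or THP-1 cells divided by IC50 against L. infantum amastigotes. Host cells were treated in log phase at 4×10^5 cells/mL for 24 h at 37 °C, 5% CO2, at 0.08, 0.4, 2.0, 10.0 and 50.0 μM. Viability was measured by flow cytometry with propidium iodide exclusion.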

Leishmania infantum [3] = test: Antileishmanial activity against Leishmania infantum MCAN/ES/89/IPZ229/1/89 promastigotes assessed as growth inhibition at 25 uM after 24 hrs; format: functional
In short: (§2)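 Log-phase L. infantum promastigotes (RPMI-1640, 10% FCS, 25 mM HEPES, pH 7.2, 26 °C) treated at 2×10^6 parasites/mL for 24 h. Screening used 25, 12.5 and 6.25 μM to give percent growth inhibition. Living cells measured by flow cytometry with propidium iodide exclusion. At least three independent experiments.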

[4] = Human intestinal absorption in human; format: ADME, organism-based; details: read-out: HIA
In short: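 Values are computed, not measured. Human intestinal absorption (%) and Caco-2 permeability (nm/s) were predicted in silico with the PreADMET program.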

Jurkat [5] = test: Cytotoxicity against human Jurkat cells assessed as live cells in neubauer chamber after 24 hrs by trypan blue assay; format: cell-based
Leishmania infantum [6] = test: Antileishmanial activity against Leishmania infantum MCAN/ES/89/IPZ229/1/89 amastigotes expressing GFP infected in human THP1 cells assessed as parasite infected cells after 48 hrs by flow cytometry (reference value: 35%); format: functional, THP-1
Leishmania infantum [7] = test: Antileishmanial activity against Leishmania infantum MCAN/ES/89/IPZ229/1/89 amastigotes after 24 hrs by microscopy; format: functional, organism-based; details: MCAN/ES/89/IPZ229/1/89, 24 h
In short: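 Axenic L. infantum amastigotes (M199, 10% FCS, pH 5.4, 37 °C) treated in log phase at 1×10^6 parasites/mL for 24 h. Living cells counted by flow cytometry with propidium iodide exclusion, with microscopic observation by phase contrast or fluorescence. At least three independent experiments.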

Leishmania infantum [8] = test: Ratio of miltefosine IC50 to compound IC50 for Leishmania infantum MCAN/ES/89/IPZ229/1/89 amastigotes; format: functional
THP-1 [9] = test: Cytotoxicity against human THP1 cells assessed as live cells in neubauer chamber after 24 hrs by trypan blue assay; format: cell-based; details: THP-1, 24 h
Leishmania infantum [10] = test: Ratio of edelfosine IC50 to compound IC50 for Leishmania infantum MCAN/ES/89/IPZ229/1/89 amastigotes; format: functional
Leishmania infantum [11] = test: Antileishmanial activity against Leishmania infantum MCAN/ES/89/IPZ229/1/89 promastigotes assessed as growth inhibition at 12.5 uM after 24 hrs; format: functional; in short: as §2
Leishmania infantum [12] = test: Antileishmanial activity against Leishmania infantum MCAN/ES/89/IPZ229/1/89 promastigotes assessed as growth inhibition at 6.25 uM after 24 hrs; format: functional; in short: as §2
[13] = Selectivity ratio, ratio of IC50 for human Jurkat cells to IC50 for Leishmania infantum MCAN/ES/89/IPZ229/1/89 amastigotes; format: ADME, cell-based; details: read-out: Ratio IC50; in short: as §1
Leishmania infantum [14] = test: Antileishmanial activity against Leishmania infantum MCAN/ES/89/IPZ229/1/89 promastigotes after 24 hrs […]; format: functional, organism-based; details: MCAN/ES/89/IPZ229/1/89, 24 h; in short: as §2
Jurkat [15] = test: Cytotoxicity against human Jurkat cells infected with Leishmania infantum MCAN/ES/89/IPZ229/1/89 at 3 uM by phase contrast microscopy; format: cell-based
THP-1 [16] = test: Cytotoxicity against human THP1 cells infected with Leishmania infantum MCAN/ES/89/IPZ229/1/89 at 1 uM by phase contrast microscopy; format: cell-based; details: thp-1, 1 µM
In short: (§3)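 Drug was added to PMA-differentiated THP-1 cells infected with eGFP amastigotes, at 1, 3 and 15 µM, alongside a DMSO control at the highest assay concentration. Propidium iodide was added to a final 5 µg/mL, and cells were examined at once by phase contrast and fluorescence microscopy; PI stains dead cells.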

Leishmania infantum [17] = test: Antileishmanial activity against Leishmania infantum MCAN/ES/89/IPZ229/1/89 amastigotes expressing GFP infected in human THP1 cells assessed as reduction in parasite infection rate at 3 uM after 48 hrs by flow cytometry; format: functional, THP-1; design: scale not given: the % may be the effect or the level left
THP-1 [18] = test: Cytotoxicity against human THP1 cells infected with Leishmania infantum MCAN/ES/89/IPZ229/1/89 at 3 uM by phase contrast microscopy; format: cell-based; details: thp-1, 3 µM; in short: as §3
THP-1 [19] = test: Cytotoxicity against human THP1 cells infected with Leishmania infantum MCAN/ES/89/IPZ229/1/89 at 1 uM using propidium iodide staining by fluorescence contrast microscopy; format: cell-based; details: thp-1, 1 µM; in short: as §3
Leishmania infantum [20] = test: Antileishmanial activity against Leishmania infantum MCAN/ES/89/IPZ229/1/89 axenic amastigotes infected in human THP1 cells expressing GFP assessed as complete killing of parasite at 3 uM after 48 hrs by propidium iodide staining based flow cytometry; format: functional, THP-1
THP-1 [21] = test: Cytotoxicity against human THP1 cells infected with Leishmania infantum MCAN/ES/89/IPZ229/1/89 at 3 uM; format: cell-based; details: thp-1, 3 µM
Jurkat [22] = test: Cytotoxicity against human Jurkat cells infected with Leishmania infantum MCAN/ES/89/IPZ229/1/89 at 3 uM using propidium iodide staining by fluorescence contrast microscopy; format: cell-based
Jurkat [23] = test: Cytotoxicity against human Jurkat cells infected with Leishmania infantum MCAN/ES/89/IPZ229/1/89 at 1 uM using propidium iodide staining by fluorescence contrast microscopy; format: cell-based
Leishmania infantum [24] = test: Antileishmanial activity against Leishmania infantum MCAN/ES/89/IPZ229/1/89 axenic amastigotes infected expressing GFP in human […] cells assessed as axenic parasite killing at 3 uM after 48 hrs by propidium iodide staining based flow cytometry; format: functional
THP-1 [25] = test: Cytotoxicity against human THP1 cells infected with Leishmania infantum MCAN/ES/89/IPZ229/1/89 at 3 uM using propidium iodide staining by fluorescence contrast microscopy; format: cell-based; details: thp-1, 3 µM; in short: as §3
Jurkat [26] = test: Cytotoxicity against human Jurkat cells infected with Leishmania infantum MCAN/ES/89/IPZ229/1/89 at 1 uM by phase contrast microscopy; format: cell-based
Leishmania infantum [27] = test: Antileishmanial activity against Leishmania infantum MCAN/ES/89/IPZ229/1/89 amastigotes expressing GFP infected in human THP1 cells assessed as parasite infected cells at 3 uM after 48 hrs by flow cytometry (reference value: 35%); format: functional, THP-1

Row | Compound | Papp [1] | selectivity ratio [2] | GI (Leishmania infantum [3]) | Fa [4] | IC50 (Jurkat [5]) | Activity (Leishmania infantum [6]) | IC50 (Leishmania infantum [7]) | Ratio IC50 (Leishmania infantum [8]) | IC50 (THP-1 [9]) | Ratio IC50 (Leishmania infantum [10]) | GI (Leishmania infantum [11]) | GI (Leishmania infantum [12]) | selectivity ratio [13] | IC50 (Leishmania infantum [14]) | further results
1 | O=[N+]([O-])c1ccc(C[Se][Se]Cc2ccc([N+](=O)[O-])cc2)cc1 | 2.01 ×10⁻⁶ cm/s | 77 | 98.7% | 98.3% | 26.8 µM | 17% | 0.38 µM | 7.5 | 18.8 µM | 2.2 | 96.3% | 81.8% | 71 |  | 
2 | N#C[Se]Cc1ccccc1[N+](=O)[O-] |  | 21 | 98.6% |  | 12.9 µM |  | 0.34 µM | 8.3 | 7.1 µM | 2.4 | 89.8% | 74% | 38 | 3.32 µM | 
3 | Nc1ccc([Se][Se]c2ccc(N)cc2)cc1 | 2.29 ×10⁻⁶ cm/s | 24 | 98% | 97.6% | 12.1 µM | 9% |  |  | 14 µM |  | 97.6% | 95.8% | 32 | 0.96 µM | Activity (Jurkat [15]): Non-toxic; Activity (THP-1 [16]): Non-toxic; Activity (Leishmania infantum [17]): 74%; Activity (THP-1 [18]): Non-toxic; Activity (THP-1 [19]): Non-toxic; Activity (Leishmania infantum [20]): 100%; Activity (THP-1 [21]): Non-toxic; Activity (Jurkat [22]): Non-toxic; Activity (Jurkat [23]): Non-toxic; Activity (Leishmania infantum [24]): 100%; Activity (THP-1 [25]): Non-toxic; Activity (Jurkat [26]): Non-toxic
4 | CCCCCCCCCCCCCCCCCCOCC(COP(=O)([O-])OCC[N+](C)(C)C)OC (stereo unspecified) [EDELFOSINE] | 3.94 ×10⁻⁶ cm/s | 6 |  | 98.4% | 12.2 µM |  | 0.82 µM |  | 4.96 µM |  |  |  | 15 | 3.65 µM | Activity (Leishmania infantum [27]): 5%
